An excerpt weighted towards active compounds, which were near 2.2% of everything screened.
FXN GAA850 act – increases GAA850 frataxin promoter reporter activity; HEK293 lucGAA850 FXN promoter luciferase reporter, 24 h; percent of 10 µM SAHA response; activation, % at 6 µM; 0.56% of 360,000 active; AID 540364;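 active means activation above the average of all compounds screened plus 3 SD, cutoff fixed separately per campaign, cut at about 7.5% in these data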;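 further: 0% = DMSO wells and 100% = 10 µM SAHA wells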
GalR3 antagonist – antagonists of human GalR3; HEK293 GalR3-CNG cAMP membrane potential fluorescence; galR3 body fused to GalR1 C-terminus; inhibition, % at 3 µM; 0.44% of 360,000 active;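 active means inhibition above the screen-wide average plus 3 SD, cut at about 13% in these data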;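 further: forskolin and galanin both at EC90 stimulate the cells; cAMP rise reported by CNG channel membrane potential dye signal; 0% = forskolin plus galanin with DMSO and 100% = forskolin alone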
Target sequence (O60755 1-299 limits assumed): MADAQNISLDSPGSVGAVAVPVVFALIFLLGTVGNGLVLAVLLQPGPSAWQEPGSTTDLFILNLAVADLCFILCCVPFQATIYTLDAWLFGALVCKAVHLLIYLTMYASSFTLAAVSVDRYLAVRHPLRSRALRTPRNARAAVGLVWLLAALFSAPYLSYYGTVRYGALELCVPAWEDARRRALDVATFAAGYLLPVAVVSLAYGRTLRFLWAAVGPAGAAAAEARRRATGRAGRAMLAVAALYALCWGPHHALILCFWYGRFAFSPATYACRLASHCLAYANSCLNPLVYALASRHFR
V-ATPase pHluor – yeast V-ATPase proton transport regulation by pHLuorin; response, % at 10 µM; S. cerevisiae, pHLuorin cytosolic pH fluorescence; AID 504577; 0.37% of 350,000 active; in the data active means response mostly above about 7.3%, no sharp cut-off; inactive means mostly below about 5.4%; further: actives read high
NR2E3 ag-1 – agonists of human nuclear receptor NR2E3; Q9Y5X4; GST-NR2E3/biotin-RetCOR TR-FRET, 1536-well; inhibition of corepressor binding, % at 4.78 µM; 0.12% of 320,000 active;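 active means percent inhibition above the cutoff of mean plus 3 SD of all tested compounds, set per screening campaign, cut at about 20% in these data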;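 further: 0% = DMSO wells and 100% = biotin wells as full block of FRET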
Target sequence (Q9Y5X4 whole entry, looked up): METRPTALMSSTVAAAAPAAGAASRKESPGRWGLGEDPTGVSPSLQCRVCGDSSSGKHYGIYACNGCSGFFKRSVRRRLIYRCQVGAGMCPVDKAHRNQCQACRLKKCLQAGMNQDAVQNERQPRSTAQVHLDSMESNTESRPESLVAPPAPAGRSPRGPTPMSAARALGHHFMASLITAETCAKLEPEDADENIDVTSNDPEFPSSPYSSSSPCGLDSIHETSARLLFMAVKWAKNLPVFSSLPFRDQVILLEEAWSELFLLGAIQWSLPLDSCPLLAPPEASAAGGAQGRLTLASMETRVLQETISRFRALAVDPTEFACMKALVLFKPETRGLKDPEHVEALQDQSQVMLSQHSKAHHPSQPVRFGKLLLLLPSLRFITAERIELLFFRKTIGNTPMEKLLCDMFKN
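System: GST-tagged NR2E3 plus biotinylated RetCOR corepressor; Buffer or medium: pH 7.5 Tris-based buffer; Probe or stimulus: RetCOR corepressor, biotinylated, 7 nM; Doses: compound at 4.8 µM, single dose; Schedule: 5 h incubation at 4 °C; Technique: time-resolved FRET; Evaluation: percent inhibition of TR-FRET ratio; Replication: one well per compound, singlicate testing.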
NR2E3 ag-2 – human photoreceptor-specific nuclear receptor agonism; CHO-S Gal4-NCOR/VP16-NR2E3 two-hybrid, luciferase; Q9Y5X4; 0.35% of 360,000 active; inhibition of corepressor binding, % at 3.98 µM;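 active means inhibition above the mean of all tested compounds plus 3 SD, cut at about 70% in these data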;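 further: 0% = DMSO with NR2E3 transfected cells and 100% = cells lacking NR2E3 construct; higher means lower luciferase signal from less NR2E3 corepressor binding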
Env fusion inh – blocks HIV Env-driven cell-cell fusion; HeLa-JRFL Env/CEM21 cell fusion, luciferase; inhibition, % at 12.3 µM; 1.1% of 360,000 active; AID 651610;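 active means mean replicate inhibition score of at least 50 and every replicate individually at or above 50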;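 further: 0% = plate neutral controls and 100% = maraviroc near 300 nM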
* = called active by the depositor; / = no result shown; [ ] = dose if it differs, or a comment.

SMILES	FXN GAA850 act	GalR3 antagonist	V-ATPase pHluor	NR2E3 ag-1	NR2E3 ag-2	Env fusion inh
Cc1ccc(S(=O)(=O)N(C)C[C@@H]2Oc3ccc(NC(=O)C4CCCCC4)cc3CC(=O)N([C@H](C)CO)C[C@@H]2C)cc1	/	/	/	/	/	95*[16.7 µM]
COc1ccc(NC(=O)N[C@H]2CC[C@@H](CCn3cc(C4(O)CCCC4)nn3)O[C@@H]2CO)cc1	/	/	/	/	/	5[16.7 µM]
CC(C)C(N)c1csc(NC(=O)Nc2cccc(C(F)(F)F)c2)n1 (stereo not drawn)	0	-9	/	/	10	-7
C[C@H](CO)N1C[C@H](C)[C@H](CN(C)C(=O)Nc2cccc3ccccc23)Oc2ncc(-c3ccc(F)cc3)cc2C1=O	/	/	/	/	/	39*[16.7 µM]
C[C@@H]1CCCCO[C@@H](CN(C)C(=O)c2ccncc2)[C@H](C)CN([C@H](C)CO)C(=O)c2cc(NS(=O)(=O)c3ccc(Cl)cc3)ccc2O1	/	/	/	/	/	-26[16.7 µM]
CCCC(=O)NC(c1cccs1)c1cc(Cl)c2cccnc2c1O (stereo not drawn)	-5	-2	-1	4	-11	74*
C[C@@H]1CN([C@H](C)CO)C(=O)c2cc(NS(C)(=O)=O)ccc2O[C@H]1CN(C)Cc1ccc(Oc2ccccc2)cc1	/	/	/	/	/	8[16.7 µM]
COc1ccc(CN(C)C[C@H]2Oc3ccc(NC(=O)Nc4ccccc4)cc3CC(=O)N([C@H](C)CO)C[C@H]2C)cc1	/	/	/	/	/	-2[16.7 µM]
O=C(NC1CCCc2c1cnn2-c1ccc(F)cc1F)c1ccccn1 (stereo not drawn)	0	-5	1	2	-2	13
CN(CC(=O)Nc1ccc(OC(F)(F)F)cc1)C(=O)Cc1cccs1	3	-2	4	/	-9	62*
O=C1C=C(c2ccccc2)C(=O)N1Nc1ccccc1	4	0	4	-3	-23	/
CCC(C)(C)NC(=O)C(c1ccccc1F)N(Cc1ccco1)C(=O)c1csnn1 (stereo not drawn)	2	-5	-12	2	2	53*
Cc1ccc(NC2=CC(=O)C(=O)c3ccccc32)c(C)c1	0	-5	0	8	-20	58*
Cc1ccc(NC(=O)c2cc(-c3cc(Cl)ccc3C)n[nH]2)cc1NS(C)(=O)=O	-4	9	/	/	-6	65*
O=C(Nc1ccc(F)cc1)c1sccc1SCc1cccc(C(F)(F)F)c1	0	-1	3	3	-1	31
COc1ccc(CN(C)C[C@H]2OCCCC[C@H](C)Oc3ccc(NS(C)(=O)=O)cc3C(=O)N([C@H](C)CO)C[C@H]2C)cc1	/	/	/	/	/	13[16.7 µM]
C[C@@H]1CCCCO[C@H](CN(C)Cc2ccc(C(F)(F)F)cc2)[C@H](C)CN([C@H](C)CO)C(=O)c2cc(NC(=O)Cc3ccccc3)ccc2O1	/	/	/	/	/	57*[16.7 µM]
Cc1ccc(S(=O)(=O)N(C)C[C@@H]2OCCCC[C@@H](C)Oc3ccc(NC(=O)NC(C)C)cc3C(=O)N([C@H](C)CO)C[C@H]2C)cc1	/	/	/	/	/	12[16.7 µM]
O=c1[nH]c2c(cnn2-c2ccc(Cl)cc2)c(=O)n1-c1cccc(Cl)c1	1	-4	-7	-2	-14	62*
C[C@@H]1CCCCO[C@@H](CN(C)CC2CCCCC2)[C@H](C)CN([C@H](C)CO)C(=O)c2cc(NC(=O)Nc3ccc(F)cc3)ccc2O1	/	/	/	/	/	75*[16.7 µM]
O=[N+]([O-])c1cc(-c2n(-c3ccccn3)c3ccccc3[n+]2-c2ccccn2)ccc1Cl	-1	-3	-4	3	-36	64*
O=C1/C(=C/c2cccc(Cl)c2)CSc2sccc21	4	2	-2	2	6	15
C[C@H](CO)N1C[C@H](C)[C@H](CN(C)C)Oc2ccc(NS(=O)(=O)c3ccccc3)cc2C1=O	/	/	/	/	/	-17[16.7 µM]
COc1ccc(NC(=O)Nc2ccc3c(c2)C(=O)N([C@H](C)CO)C[C@H](C)[C@H](CN(C)C(=O)c2ccccc2)OCCCC[C@H](C)O3)cc1	/	/	/	/	/	61*[16.7 µM]
Cc1nn(C)c(C)c1CN(C)S(=O)(=O)c1ccc(F)cc1	2	-5	0	5	11	/
SMILES	FXN GAA850 act	GalR3 antagonist	V-ATPase pHluor	NR2E3 ag-1	NR2E3 ag-2	Env fusion inh
O=C(CCN1CCCCC1)N[C@@H]1CC[C@@H](CCn2cc(-c3ccccc3)nn2)O[C@@H]1CO	/	/	/	/	/	75*[16.7 µM]
COc1ccc(S(=O)(=O)N[C@@H]2CC[C@@H](CC(=O)NCCc3ccncc3)O[C@@H]2CO)cc1	/	/	/	/	/	58*[16.7 µM]
COc1ccc(S(=O)(=O)N[C@@H]2C=C[C@H](CC(=O)N3CCC(Cc4ccccc4)CC3)O[C@@H]2CO)cc1	/	/	/	/	/	63*[16.7 µM]
O=C(Nc1ccc([N+](=O)[O-])cc1)C1CC1(c1ccccc1)c1ccccc1 (stereo not drawn)	0	-4	2	0	-13	9
COc1ccc(OC)c(NC(=O)C2(C)CCN2CCOc2ccccc2)c1 (stereo not drawn)	2	-4	/	/	21	66*
COc1ccc(S(=O)(=O)N(C)C[C@@H]2Oc3ccc(NC(=O)Nc4ccc(C(F)(F)F)cc4)cc3C(=O)N([C@@H](C)CO)C[C@@H]2C)cc1	/	/	/	/	/	67*[16.7 µM]
COc1ccc(C#Cc2cnc3c(c2)C(=O)N([C@@H](C)CO)C[C@H](C)[C@H](CN(C)C(=O)c2ccccc2F)O3)cc1	/	/	/	/	/	25[16.7 µM]
CCC(=O)N1C[C@H](O)COC[C@H]2O[C@@H](CC(=O)NC)CC[C@@H]21	/	/	/	/	/	3[16.7 µM]
CCc1nnc(N/N=C/c2ccc(N3CCC(C)CC3)c([N+](=O)[O-])c2)n1N	-2	-3	16*	0	-12	26
C[C@H]1CN([C@@H](C)CO)C(=O)Cc2cc(NC(=O)Nc3ccc4c(c3)OCO4)ccc2O[C@H]1CN(C)S(=O)(=O)c1ccccc1	/	/	/	/	/	63*[16.7 µM]
COC(=O)c1sccc1OCc1cccc(OC)c1	0	4	4	-4	-24	-4
COC(=O)[C@]12C[C@H](CC(=O)NCc3ccc(OC)c(OC)c3)C(=O)N(Cc3ccccc3)C1=C[C@H](C(C)(C)C)O[C@@H]2C	/	-4	/	/	/	88*
OCC(O)C(O)CC1SCCS1 (stereo not drawn)	-3	-1	13*	/	14	-2
Cc1ccc(-c2oc3ccccc3c(=O)c2O)cc1	5	2	1	2	-19	-23
COc1ccc(/C(N)=N/OC(=O)C2CCCCC2)cc1OC	9.0*	0	1	1	-68	-71
C[C@@H]1CN([C@@H](C)CO)C(=O)c2cc(C#Cc3ccccc3F)cnc2O[C@@H]1CN(C)C(=O)C1CCCCC1	/	/	/	/	/	14[16.7 µM]
CC(C)c1ccc(-c2c(C#N)c(N)nc(SCC(=O)N3CCCCCC3)c2C#N)cc1	/	0	/	3	/	-296
Cc1nc(N2CCN(c3ccccc3)CC2)nc2c1C(=O)CC(c1ccccc1)C2 (stereo not drawn)	0	-2	1	0	-4	64*
C[C@H]1CCCCO[C@H](CN(C)C(=O)Nc2ccc(C(F)(F)F)cc2)[C@@H](C)CN([C@@H](C)CO)C(=O)c2cc(NC(=O)c3ccccc3)ccc2O1	/	/	/	/	/	75*[16.7 µM]
N#C/C(=C(/O)CCl)c1nnc2n1CCCCC2	4	-5	6	3	-18	7

Screening data deposited in PubChem by several laboratories.
